This note sets out measurements from ChEMBL document CHEMBL3046551, “Design, synthesis, and particular biological behaviors of chain-opening nitromethylene neonicotinoids with cis configuration” (2012).

The first test relates to Aphis craccivora. The test can be described thus: Insecticidal activity against adult Aphis craccivora (cowpea aphid) assessed as […] activity after 24 hr. It counts as functional. In outline:
(§1)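 Apterous adult aphids (40−60 per horsebean seedling) on seedlings dipped 5 s in DMF stock diluted with water containing Triton X-100 (0.1 mg L⁻¹); series concentrations 500.0, 250.0, 125.0 mg L⁻¹ and others. Held at 25 ± 1 °C, 50% RH. Triton water served as control. Mortality scored at 24 h, three repetitions, corrected, probit analysis.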
Broadly, the LC50 is the concentration that kills 50% of the test population. On to `COC1CC(C)C([N+](=O)[O-])=C2N(Cc3cnc(Cl)s3)CCN21` (stereo unspecified), for which the median lethal concentration (LC50) was determined as 190 µM.
The same measure, in the same setting: to `CC(C)OC1CC(C)C([N+](=O)[O-])=C2N(Cc3ccc(Cl)nc3)CCN21` (stereo unspecified) belongs 262 µM.
In the case of `O=[N+]([O-])/N=C1\NCCN1Cc1ccc(Cl)nc1` [IMIDACLOPRID], the 50% lethal concentration (LC50) is 30.9 µM.
`CCCOC1CC(C)C([N+](=O)[O-])=C2N(Cc3ccc(Cl)nc3)CCN21` (stereo unspecified) [PAICHONGDING]: the 50% lethal concentration (LC50) amounted to 91.8 µM.

The next test relates to Aphis craccivora. The test can be described thus: Insecticidal activity against adult Aphis craccivora (cowpea aphid) assessed as […] activity at 500 mg/l after 24 hr. Format: functional. A digest of the protocol:
as §1
As a reminder, the mortality is the percentage killed. On to `CCOC1CCC([N+](=O)[O-])=C(N(CC)Cc2ccc(Cl)nc2)N1C` (stereo unspecified), for which the mortality at 500 µg/mL turned out to be 17.7%.
On the same count and under the same terms, to `CCC1CC(OC(C)C)N(C)C(NCc2ccc(Cl)nc2)=C1[N+](=O)[O-]` (stereo unspecified) belongs 83.6%; to `CCOC1CC(C)C([N+](=O)[O-])=C(NCc2ccc(Cl)nc2)N1CC` (stereo unspecified), 85.2%; to `CCCOC1CC(C)C([N+](=O)[O-])=C(NCc2ccc(Cl)nc2)N1CC` (stereo unspecified), 94.6%.
Still for that read-out and setting: to `CCN1C(NCc2ccc(Cl)nc2)=C([N+](=O)[O-])C(C)CC1OC(C)C` (stereo unspecified) belongs 75%.
On the same count and under the same terms, to `CCC1CC(OC)N(CC)C(NCc2ccc(Cl)nc2)=C1[N+](=O)[O-]` (stereo unspecified) belongs 84.5%; to `CCCOC1CC(CC)C([N+](=O)[O-])=C(NCc2ccc(Cl)nc2)N1CC` (stereo unspecified), 93.4%; to `COC1CC(C)C([N+](=O)[O-])=C2N(Cc3cnc(Cl)s3)CCN21` (stereo unspecified), 100%.
In the case of `C=CCOC1CC(C)C([N+](=O)[O-])=C(N(CC)Cc2ccc(Cl)nc2)N1C` (stereo unspecified), the mortality at 500 µg/mL turned out to be 19.5%.
Same read-out and setting: to `COC1CCC([N+](=O)[O-])=C(N(C)Cc2ccc(Cl)nc2)N1C` (stereo unspecified) belongs 21.6%; to `CCOC1CCC([N+](=O)[O-])=C(N(C)Cc2ccc(Cl)nc2)N1C` (stereo unspecified), 23.3%; to `CCCOC1CCC([N+](=O)[O-])=C(N(C)Cc2ccc(Cl)nc2)N1C` (stereo unspecified), 15.2%.
On the same count and under the same terms, to `CC(C)OC1CCC([N+](=O)[O-])=C(N(C)Cc2ccc(Cl)nc2)N1C` (stereo unspecified) belongs 17.6%.
On to `C=CCOC1CCC([N+](=O)[O-])=C(N(C)Cc2ccc(Cl)nc2)N1C` (stereo unspecified), for which the mortality at 500 µg/mL turned out to be 15.8%.
Still for that read-out and setting: to `COC1CC(C)C([N+](=O)[O-])=C(N(C)Cc2ccc(Cl)nc2)N1C` (stereo unspecified) belongs 23.4%; to `CCOC1CC(C)C([N+](=O)[O-])=C(N(C)Cc2ccc(Cl)nc2)N1C` (stereo unspecified), 17.1%.
Still for that read-out and setting: to `CCCOC1CC(C)C([N+](=O)[O-])=C(N(C)Cc2ccc(Cl)nc2)N1C` (stereo unspecified) belongs 28.3%.
Same read-out and setting: to `CC(C)OC1CC(C)C([N+](=O)[O-])=C(N(C)Cc2ccc(Cl)nc2)N1C` (stereo unspecified) belongs 25.9%.
For the molecule `CCN(Cc1ccc(Cl)nc1)C1=C([N+](=O)[O-])CCC(O)N1C` (stereo unspecified), the mortality at 500 µg/mL amounted to 16.2%.
Still for that read-out and setting: to `CCN(Cc1ccc(Cl)nc1)C1=C([N+](=O)[O-])CCC(OC)N1C` (stereo unspecified) belongs 24.3%; to `CCCOC1CCC([N+](=O)[O-])=C(N(CC)Cc2ccc(Cl)nc2)N1C` (stereo unspecified), 23.7%; to `CCN(Cc1ccc(Cl)nc1)C1=C([N+](=O)[O-])CCC(OC(C)C)N1C` (stereo unspecified), 15.3%.
As for `CCN(Cc1ccc(Cl)nc1)C1=C([N+](=O)[O-])C(C)CC(OC)N1C` (stereo unspecified), the mortality at 500 µg/mL was 27.6%.
Turning to `CCOC1CC(C)C([N+](=O)[O-])=C(N(CC)Cc2ccc(Cl)nc2)N1C` (stereo unspecified), the mortality at 500 µg/mL was 31.8%.
The same measure, in the same setting: to `CCCOC1CC(C)C([N+](=O)[O-])=C(N(CC)Cc2ccc(Cl)nc2)N1C` (stereo unspecified) belongs 27.2%; to `CCN(Cc1ccc(Cl)nc1)C1=C([N+](=O)[O-])C(C)CC(OC(C)C)N1C` (stereo unspecified), 25.8%.
On the same count and under the same terms, to `CC(C)OC1CC(C)C([N+](=O)[O-])=C2N(Cc3ccc(Cl)nc3)CCN21` (stereo unspecified) belongs 100%.
Still for that read-out and setting: to `O=[N+]([O-])/N=C1\NCCN1Cc1ccc(Cl)nc1` [IMIDACLOPRID] belongs 100%; to `CCCOC1CC(C)C([N+](=O)[O-])=C2N(Cc3ccc(Cl)nc3)CCN21` (stereo unspecified) [PAICHONGDING], 100%.

A further test relates to Empoasca. Description: Insecticidal activity against Empoasca (Green Leafhopper). Format: functional.
For `N/C(=C\[N+](=O)[O-])NCc1ccc(Cl)nc1`, the LC95 was >200 ppm.
Molecule `CCN(Cc1ccc(Cl)nc1)/C(=C/[N+](=O)[O-])NC` [NITENPYRAM] came in with an LC95 of 40 ppm.

The subject of the next test is Aphis craccivora. Description: Repellent activity against adult Aphis craccivora (cowpea aphid) at 500 mg/l. Format: functional. In outline:
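Y-tube olfactometer choice test. Aphid-free horsebean seedlings were dipped 5 s in DMF-dissolved compound diluted in water with Triton X-100 (0.1 mg L⁻¹) and dried. Treated and control seedlings were placed in opposite arms, and apterous adults were introduced into the third arm. The olfactometer was covered with black cloth at 25 ± 1 °C, 50% RH. Adults per arm were counted after 1 h; three repeats.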
In turn, `CCOC1CC(C)C([N+](=O)[O-])=C(N(CC)Cc2ccc(Cl)nc2)N1C` (stereo unspecified) showed a Repellency of 66.4%.
